WT yeast gro inh: growth inhibition of WT yeast, mitochondrial fusion screen. mitochondrial fusion phenotypic screen, WT strain. inhibition, % at 10 µM. 190,000 compounds, 2.1% hits; in the data active means inhibition above about 58%; tested in S. cerevisiae
eIF4E 4G PPI: inhibitors of eIF4E and eIF4G interaction in translation initiation; P63073+Q04637; TR-FRET eIF4E-eIF4GI(517-606) binding, 2 h; inhibition, % at 21.7 µM; 220,000 compounds, 0.37% hits; AID 782;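 further: 0% = full FRET control wells and 100% = background wells lacking eIF4GI fragment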
p47phox inh: blocks human p47phox regulatory protein of NADPH oxidases; P14598; p47phox/p22phox peptide binding, fluorescence polarization, 2 h; inhibition, % at 24.7 µM; 220,000 compounds, 0.53% hits;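 further: 0% = p47phox with labelled peptide and 100% = labelled peptide alone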
14-3-3 Bad PPI: disrupts binding of bovine 14-3-3 zeta to phospho-Bad peptide. inhibition, % at 21.7 µM. 220,000 compounds, 0.71% hits. P63103. TR-FRET 14-3-3zeta/Dy647-pBad peptide displacement, 1 h;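 active means inhibition above about 70%, limit read from the data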;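 further: 0% = full 14-3-3 plus peptide FRET controls and 100% = background without 14-3-3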
RBBP9 inhibitor: blocks human serine hydrolase RBBP9; recombinant RBBP9, FP-Rh probe fluorescence polarization; inhibition, % at 7.94 µM; 220,000 compounds, 0.2% hits; AID 1515;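 active means inhibition above the campaign mean of all tested compounds plus 3 SD, cut at about 14% in these data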;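 further: plate controls were DMSO wells with RBBP9 for no effect and wells lacking RBBP9 protein for full effect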
Target sequence (O75884 whole entry, looked up): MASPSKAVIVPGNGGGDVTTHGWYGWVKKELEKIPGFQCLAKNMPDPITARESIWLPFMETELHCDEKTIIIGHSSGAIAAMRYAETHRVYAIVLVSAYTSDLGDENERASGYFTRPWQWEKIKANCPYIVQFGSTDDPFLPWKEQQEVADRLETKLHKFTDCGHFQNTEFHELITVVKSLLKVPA
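System: RBBP9 protein | Quantity: 2.5 µM RBBP9 dispensing solution, before mixing | Reagent: FP-Rh probe, 375 nM dispensing solution | Timing: Enzyme-compound preincubation 30 min, then probe labeling 45 min, 25 °C | Measured by: Fluorescence polarization | Read-out: % inhibition | Replication: One well per compound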
EBV gp42 inh: EBV gp42 inhibition; Q1HVG2; Fluorescence polarization binding assay, mP read-out; inhibition, % (tested at 21.74 µM); 220,000 compounds, 0.42% hits; AID 1085; in the data active means inhibition above about 50%
Target sequence (Q1HVG2 whole entry, looked up): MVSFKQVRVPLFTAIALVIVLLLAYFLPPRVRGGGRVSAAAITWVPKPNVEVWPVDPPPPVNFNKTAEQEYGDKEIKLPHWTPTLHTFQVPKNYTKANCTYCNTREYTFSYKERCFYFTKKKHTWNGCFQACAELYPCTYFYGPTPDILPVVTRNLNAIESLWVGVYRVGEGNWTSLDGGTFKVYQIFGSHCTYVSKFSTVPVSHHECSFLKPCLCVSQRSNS
RBBP9 inh conf: confirmation of human RBBP9 inhibitors; shares compounds with RBBP9 inhibitor; recombinant RBBP9, FP-Rh probe fluorescence polarization; inhibition, % at 7.94 µM; 410 compounds, 36% hits;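 active means inhibition above the hit cutoff derived for the primary screen, cut at about 15% in these data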;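 further: 0% = RBBP9 with DMSO and 100% = wells lacking RBBP9 protein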
Numbers without * were called inactive; x = no result given. Most compounds without a hit are left out; they make up all but 3.7% or so of the library.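 How the source made its calls, unless noted: active means inhibition above about 30% (limit read from the data); inactive means the rest.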

SMILES | WT yeast gro inh | eIF4E 4G PPI | p47phox inh | 14-3-3 Bad PPI | RBBP9 inhibitor | EBV gp42 inh | RBBP9 inh conf
CS(=O)(=O)N1CCC(C(=O)N2CCN(c3cccc(Cl)c3)CC2)CC1 | -3 | 1 | -4 | 0 | -6 | -3 | x
Cc1cc(C(C)(C)C)ccc1OCCCCN1CCCC1 | 17 | 17 | -9 | -4 | -3 | 5 | x
CCC(NS(=O)(=O)c1ccc(C)cc1)C(=O)Nc1ccc(NC(C)=O)cc1 (configuration not stated) | 0 | -3 | -2 | 5 | 16* | -11 | 7
CCC(=O)N=c1n(C)c2ccccc2n1CCOc1ccccc1 | -12 | 5 | -11 | -3 | 16* | -6 | 6
Cc1nn(C(C)C(=O)O)c(=O)c2ccccc12 (configuration not stated) | 6 | -1 | 3 | -8 | 18* | -23 | 5
O=C(NNC(=O)c1cc(O)c(O)c(O)c1)NC1CCCCC1 | -1 | 4 | -4 | 4 | 14* | -23 | 23*
COc1ccc(/C=C/C(=O)NC(=S)NNC(=O)Cc2cccs2)cc1OC | 6 | 0 | -4 | -10 | 15* | -10 | 9
O=C(Cc1cccs1)Nc1ccccc1NC(=O)Cc1cccs1 | -2 | 2 | -16 | 3 | 15* | -3 | 12
O=C(CN(Cc1ccccc1)S(=O)(=O)c1cccc(C(F)(F)F)c1)NC1CCCCC1 | -7 | -2 | -1 | -4 | -2 | -8 | x
Cc1ccc2nc(-c3ccccc3O)c(Nc3ccc4c(c3)OCCO4)n2c1 | 13 | 2 | -1 | 1 | -4 | 0 | x
C=C1CCC(C)C(C)(CCC2=CCOC2=O)C/C=C\C=C/1C(=O)O (configuration not stated) | x | -18 | -13 | 2 | x | -5 | x
O=C(C1COc2ccccc2O1)N1CCCC1 (configuration not stated) | 7 | -6 | -8 | -10 | 15* | -29 | 7
OC(CNCCc1ccccc1)COc1ccc(OCC(O)CNCCc2ccccc2)cc1 (configuration not stated) | x | 4 | 4 | -2 | -8 | -17 | x
CCN(Cc1cc2cc(C)ccc2[nH]c1=O)C(=O)c1cccc([N+](=O)[O-])c1 | x | 0 | -15 | -7 | -6 | -15 | x
CCOc1ccc2ncc(S(=O)(=O)c3ccccc3)c(N3CCC4(CC3)OCCO4)c2c1 | 44 | -1 | 2 | -11 | -5 | -4 | x
CC1CN(Cc2nc3ccccc3c(=O)[nH]2)CC(C)O1 (configuration not stated) | 8 | -8 | -8 | 0 | 3 | -7 | x
Cc1cc(C(=O)Oc2cccnc2)ccc1[N+](=O)[O-] | 0 | 3 | 5 | -7 | -4 | -6 | x
Cc1c(Br)c(O)c(Br)c2sc(=O)oc12 | x | 8 | -4 | 10 | 25* | -10 | 38*
Nc1nc(-c2cccnc2)nn1C(=O)CCc1ccccc1 | x | x | x | x | 14* | x | 6
CCOC(=O)c1cnc2ccccc2c1Nc1cccc(C(=O)O)c1 | 1 | 2 | 9 | -6 | -1 | 6 | x
CCCCOc1[nH]c2nc(-c3ccco3)n(Cc3ccco3)c(=N)c2c1C#N | -2 | 13 | -7 | 13 | 18* | 55* | 11
CCOC(=O)c1c(C)[nH]c(N=Nc2ccccc2)c1C | 75* | -7 | -15 | 7 | 15* | 12 | 6
c1csc(C2Nc3cccc4cccc(c34)N2)c1 | 20 | 7 | 3 | -7 | 30* | 6 | 45*
O=C(Oc1ccc(C(=S)N2CCC(O)CC2)cc1)c1ccc(Cl)cc1 | 4 | -2 | -12 | 4 | 20* | -1 | 29*
CCCn1c(=N)n(CCOc2ccc(OC)cc2)c2ccccc21 | -10 | 1 | -5 | -3 | -8 | -3 | x
CCOC(=O)c1c(N)sc(C(N)=O)c1C | 12 | 6 | -10 | -7 | 1 | -16 | x
CCOC(=O)c1nn(-c2ccc(C)c(C)c2)c(=O)c2c(N)scc12 | 2 | 0 | -8 | -1 | 18* | -34 | 38*
Cc1ccc(NC(=S)N/N=C2\CC(C)(C)Oc3ccc(O)cc32)cc1 | 7 | -8 | -25 | -6 | 17* | -14 | 11
CCOC(=O)c1cc(-c2ccc(C)cc2)n(CCC(=O)NCCCOC)c1C | -1 | 0 | -13 | -15 | 15* | -3 | 2
O=C(O)CCn1cc(C(=O)O)c(-c2ccccc2)n1 | x | 3 | 0 | 4 | 6 | -12 | x

Screens from PubChem BioAssay.
